Reference: ChEMBL document CHEMBL1156776, “Hybrid inhibitors of phosphatidylinositol 3-kinase (PI3K) and the mammalian target of rapamycin (mTOR): design, synthesis, and superior antitumor activity of novel wortmannin-rapamycin conjugates” (J Med Chem, 2010)
The source made the active and inactive calls. The rule behind the calls is not given here.

Tests used:
[1] = Inhibition of PI3K
[2] = test system: Plasma; assay: Stability in mouse plasma in presence of esterase inhibitor sodium fluoride; assay type: ADME, cell-free
Outline: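 Compound was incubated in nude mouse plasma or whole blood at 37 °C for 2 h, with heparin or sodium fluoride/EDTA as anticoagulant. Time-point samples were quenched with acetonitrile, dried, reconstituted and analysed by LC/MS for parent and hydrolysis products.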

[3] = target: Serine/threonine-protein kinase mTOR (Homo sapiens) (UniProt P42345); assay: Inhibition of mTOR
[4] = Stability in mouse plasma assessed as compound remaining after 120 mins relative to basal level; assay type: ADME, cell-free; settings: read-out: Stability
Outline: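 Compound was incubated in heparinized plasma at 37 °C for 2 h. Samples taken at various time points were quenched with acetonitrile, dried under nitrogen and reconstituted in methanol/water 20:80. Intact compound was quantified by LC/MS.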

[5] = test system: U-87MG ATCC; assay: Antitumor activity against human U87MG cells xenografted in nude mouse assessed as tumor growth inhibition at 3 mg/kg, iv once weekly; assay type: functional, organism-based; set-up: dose 3 mg/kg
Outline: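 U87MG glioma xenografts in nude mice were staged and randomized (n = 10). Dosing was iv once weekly in D5W (days 0, 6 or days 0, 6, 13), with vehicle controls. Tumor volume was measured twice weekly.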

[6] = test system: Plasma; assay: Stability in human plasma after 5 hrs; assay type: ADME, cell-free
[7] = test system: Plasma; assay: Stability in mouse plasma after 5 hrs; assay type: ADME, cell-free
[8] = test system: Plasma; assay: Stability in rat plasma after 5 hrs; assay type: ADME, cell-free
[9] = Solubility at pH 7.4; assay type: physicochemical; settings: buffer
[10] = test system: HT-29; assay: Antitumor activity against human HT-29 cells xenografted in nude mouse assessed as tumor growth inhibition at 5 mg/kg, iv once weekly; assay type: functional, organism-based; set-up: dose 5 mg/kg
Outline: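 HT29 cells from ATCC, cultured by standard methods, grown as tumors in nude mice and randomized into groups (n = 10). Agent formulated in 5% dextrose in water and given iv once weekly. Vehicle-dosed controls. Tumor growth was monitored and analyzed as previously described.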

Compound | inhibition [1] | Stability [2] | inhibition [3] | remaining at 2 h [4] | Activity [5] | Stability [6] | Stability [7] | Stability [8] | solubility [9] | Activity [10]
COC[C@H]1OC(=O)/C(=C\N(C)CCCN(C)C)C2=C(O)C(=O)C3=C([C@H](OC(C)=O)C[C@]4(C)[C@@H](OC(=O)CCC(=O)O[C@@H]5CC[C@@H](C[C@@H](C)[C@@H]6CC(=O)[C@H](C)/C=C(\C)[C@@H](O)[C@@H](OC)C(=O)[C@H](C)C[C@H](C)/C=C/C=C/C=C(\C)[C@@H](OC)C[C@@H]7CC[C@@H](C)[C@@](O)(O7)C(=O)C(=O)N7CCCC[C@H]7C(=O)O6)C[C@H]5OC)CC[C@@H]34)[C@]21C | inactive | Stable | inactive | 15% | Active |  |  |  |  | 
C=CCN(/C=C1\C(=O)O[C@H](COC)[C@@]2(C)C1=C(O)C(=O)C1=C2[C@H](OC(C)=O)C[C@]2(C)[C@@H](OC(=O)CCCCCCC(=O)O[C@@H]3CC[C@@H](C[C@@H](C)[C@@H]4CC(=O)[C@H](C)/C=C(\C)[C@@H](O)[C@@H](OC)C(=O)[C@H](C)C[C@H](C)/C=C/C=C/C=C(\C)[C@@H](OC)C[C@@H]5CC[C@@H](C)[C@@](O)(O5)C(=O)C(=O)N5CCCC[C@H]5C(=O)O4)C[C@H]3OC)CC[C@@H]12)CC=C | inactive |  | inactive |  |  | Stable | Stable | Stable |  | 
C=CCN(/C=C1\C(=O)O[C@H](COC)[C@@]2(C)C1=C(O)C(=O)C1=C2[C@H](OC(C)=O)C[C@]2(C)[C@@H](O)CC[C@@H]12)CC=C |  |  |  |  |  |  |  |  | > 100 µg/mL | 
COC[C@H]1OC(=O)/C(=C\N(C)CCCN(C)C)C2=C(O)C(=O)C3=C([C@H](OC(C)=O)C[C@]4(C)[C@@H](O)CC[C@@H]34)[C@]21C |  |  |  |  |  |  |  |  | > 10000 µg/mL | inactive
C=CCN(/C=C1\C(=O)O[C@H](COC)[C@@]2(C)C1=C(O)C(=O)C1=C2[C@H](OC(C)=O)C[C@]2(C)[C@@H](OC(=O)CCCCCCC(=O)O[C@H]3CC[C@H](C[C@@H](C)[C@@H]4CC(=O)[C@H](C)/C=C(\C)[C@@H](O)[C@@H](OC)C(=O)[C@H](C)C[C@H](C)/C=C/C=C/C=C(\C)[C@@H](OC)C[C@@H]5CC[C@@H](C)[C@@](O)(O5)C(=O)C(=O)N5CCCC[C@H]5C(=O)O4)CC3)CC[C@@H]12)CC=C | inactive |  | inactive |  |  | Stable | Stable | Stable |  | 
